Target: HSA (human serum albumin) (Homo sapiens, UniProt P02768)
Assay: intrinsic fluorescence quenching, double-logarithmic plot
Assay type: binding
Conditions: Tris-HCl pH 7.40, 298 K, no added metal ion
Method in brief: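 HSA (1.00 × 10−4 mol L−1) titrated stepwise with test compound dissolved in DMSO. Emission spectra recorded at 300–600 nm with excitation at 292 nm and both slits at 15 nm. Spectra taken at 291, 298, 304 and 310 K. Intensities corrected for inner-filter effect. Ka and n derived from double-logarithmic fit of intensity versus quencher concentration.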

Chain of HSA (human serum albumin) (P02768 25-609): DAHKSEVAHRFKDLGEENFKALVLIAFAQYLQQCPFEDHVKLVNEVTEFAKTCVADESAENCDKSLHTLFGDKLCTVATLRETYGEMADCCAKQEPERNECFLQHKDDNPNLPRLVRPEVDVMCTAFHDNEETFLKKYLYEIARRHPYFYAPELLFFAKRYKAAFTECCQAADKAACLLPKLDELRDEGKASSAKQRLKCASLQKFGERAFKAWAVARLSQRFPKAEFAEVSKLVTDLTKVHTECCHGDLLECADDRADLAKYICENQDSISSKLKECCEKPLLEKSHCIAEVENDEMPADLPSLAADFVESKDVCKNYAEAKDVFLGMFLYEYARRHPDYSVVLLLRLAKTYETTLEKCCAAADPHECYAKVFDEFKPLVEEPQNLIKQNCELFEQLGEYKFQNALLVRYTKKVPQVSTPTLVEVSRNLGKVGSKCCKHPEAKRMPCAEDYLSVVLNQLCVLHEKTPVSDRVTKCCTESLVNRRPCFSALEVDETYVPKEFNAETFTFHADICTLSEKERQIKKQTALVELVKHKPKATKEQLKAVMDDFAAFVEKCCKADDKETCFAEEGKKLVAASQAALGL

| Compound | Ka/(L.mol^-1) (n = 0.9857) | Ka/(L.mol^-1) (n = 1.0099) |
| --- | --- | --- |
| COc1cc(/C=C/C(=O)O)ccc1O [FA, ferulic acid] | 2.5668 × 10^4 ±2.0417 L∙mol^−1 |  |
| COC(=O)/C=C/c1ccc(O)c(OC)c1 [FAM, ferulic acid methyl ester] |  | 8.7256 × 10^4 ±1.1863 L∙mol^−1 |

— PMC10835327 (Heliyon, 2024)
